Measured values published in ChEMBL document CHEMBL1130159, “Chlorogenic acid and synthetic chlorogenic acid derivatives: novel inhibitors of hepatic glucose-6-phosphate translocase” (J Med Chem, 1997).

organism: Rattus norvegicus; test: Percent inhibition against glucose-6-phosphate hydrolysis in highly intact microsomal preparations obtained from livers of 20-h fasted rats at 0.25 mM; format: functional, microsomes; settings: Liver, Microsome
How it was run: (§1)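 Intact microsomes from 20-h-fasted male Wistar rat liver; 100 μg protein incubated 10 min at 22 °C with 1 mM glucose 6-phosphate in pH 7.0 sucrose/HEPES buffer, ≤1.25% methanol. Released phosphate measured colorimetrically at 630 nm after background subtraction. Percent inhibition versus vehicle control; representative of at least two independent experiments.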

| SMILES | inhibition [%] |
| --- | --- |
| O=C(/C=C/c1ccc(O)cc1)O[C@@H]1CC(C(=O)O)=C[C@@H](O)[C@H]1O | 50 |

organism: Rattus norvegicus; test: Percent inhibition against glucose-6-phosphate hydrolysis in highly intact microsomal preparations obtained from livers of 20-h fasted rats at 1 mM; format: functional, microsomes; settings: Liver, Microsome; how it was run: as §1

| SMILES | inhibition [%] |
| --- | --- |
| CCO[C@@]1(C(=O)O)C[C@@H](O)[C@@H](O)[C@H](OC(=O)/C=C/c2ccc(O)cc2)C1 | 38 |
| COC(=O)[C@]1(O)C[C@@H](O)[C@@H](O)[C@H](OC(=O)/C=C/c2ccc(O)c(O)c2)C1 | 50 |
| O=C(/C=C/c1ccc(O)c(O)c1)O[C@@H]1C[C@@](O)(C(=O)O)[C@H](O)[C@@H](O)[C@H]1O | 10 |
| O=C(/C=C/c1ccc(O)cc1)N[C@@H]1CC(C(=O)O)=C[C@@H](O)[C@H]1O | 15 |
| O=C(/C=C/c1ccc(O)cc1)O[C@@H]1C[C@H](C(=O)O)CC[C@H]1O | 20 |
| O=C(/C=C/c1ccc(O)cc1)O[C@@H]1C[C@](O)(C(=O)O)[C@@H](O)[C@@H](O)[C@H]1O | 30 |

system: not listed separately; test: Inhibition glucose-6-phosphate hydrolysis in highly intact microsomal preparations obtained from livers of 20-h fasted rats.; format: functional, microsomes, Rattus norvegicus, Liver, Microsome; settings: not given
How it was run: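 Male Wistar rats (160-180 g), fasted 20 h; liver microsomes by differential centrifugation, intactness usually above 97% (1 mM mannose 6-phosphate). 100 μg protein, 1 mM glucose 6-phosphate, 250 mM sucrose/50 mM HEPES pH 7.0, 10 min, 22 °C, compound 0.1-1000 μM (MeOH stock). Phosphate read at 630 nm, background-corrected; IC50 by nonlinear least-squares; at least two experiments.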

| SMILES | IC50 [µM] |
| --- | --- |
| O=C(/C=C/c1ccsc1)O[C@@H]1C[C@](O)(C(=O)O)C[C@@H](O)[C@H]1O | 380 |
| CO[C@@]1(C(=O)O)C[C@@H](O)[C@@H](O)[C@H](OC(=O)/C=C/c2ccc(O)cc2)C1 | 280 |
| O=C(/C=C/c1ccc(O)c(O)c1O)O[C@@H]1C[C@](O)(C(=O)O)C[C@@H](O)[C@H]1O | 310 |
| C#CCO[C@@]1(C(=O)O)C[C@@H](O)[C@@H](O)[C@H](OC(=O)/C=C/c2ccc(O)cc2)C1 | 230 |
| O=C(/C=C/c1ccc(O)cc1)O[C@@H]1C[C@](OCc2ccccc2)(C(=O)O)C[C@@H](O)[C@H]1O | 190 |
| O=C(/C=C/c1cccnc1)O[C@@H]1C[C@](O)(C(=O)O)C[C@@H](O)[C@H]1O | > 1000 |
| O=C(/C=C/c1ccc(O)cc1)O[C@@H]1C[C@](OCCCc2ccccc2)(C(=O)O)C[C@@H](O)[C@H]1O | 31 |
| O=C(/C=C/c1ccc(O)c(O)c1)O[C@@H]1C[C@](O)(C(=O)O)C[C@@H](O)[C@H]1O [CHLOROGENIC ACID] | 230 |
| O=C(O[C@@H]1C[C@](OCCCc2ccc(Cl)cc2)(C(=O)O)C[C@@H](O)[C@H]1O)C1CCCCC1 | 8.9 |
| O=C(/C=C/c1ccc(O)cc1)O[C@@H]1C[C@](OCCCCc2ccc(Cl)cc2)(C(=O)O)C[C@@H](O)[C@H]1O | 85 |
| O=C(O[C@@H]1C[C@](OCCCc2ccc(Cl)cc2)(C(=O)O)C[C@@H](O)[C@H]1O)c1snnc1-c1ccccc1 | 4.5 |
| O=C(/C=C/c1ccc(O)cc1)O[C@@H]1C[C@](OCc2ccc(-c3ccccc3)cc2)(C(=O)O)C[C@@H](O)[C@H]1O | 21 |
| O=C(/C=C/c1ccc(O)cc1)O[C@@H]1C[C@](OCc2cccs2)(C(=O)O)C[C@@H](O)[C@H]1O | 110 |
| O=C(/C=C/c1ccc(O)cc1)O[C@@H]1C[C@](OCCCc2ccc(Cl)cc2)(C(=O)O)C[C@@H](O)[C@H]1O | 2.5 |
| C=Cc1ccc(C(=O)O[C@@H]2C[C@](OCCCc3ccc(Cl)cc3)(C(=O)O)C[C@@H](O)[C@H]2O)cc1 | 1.3 |
| COc1cccc(CO[C@@]2(C(=O)O)C[C@@H](O)[C@@H](O)[C@H](OC(=O)/C=C/c3ccc(O)cc3)C2)c1 | 47 |
| CC(C)CCC(=O)O[C@@H]1C[C@](OCCCc2ccc(Cl)cc2)(C(=O)O)C[C@@H](O)[C@H]1O | 41 |
| O=C(COc1ccccc1)O[C@@H]1C[C@](OCCCc2ccc(Cl)cc2)(C(=O)O)C[C@@H](O)[C@H]1O | 12 |
| O=C(CCc1ccc(O)c(O)c1)O[C@@H]1C[C@](O)(C(=O)O)C[C@@H](O)[C@H]1O | 680 |
| O=C(/C=C/c1ccc(O)cc1)O[C@@H]1C[C@](O)(C(=O)O)C[C@@H](O)[C@H]1O | 250 |

organism: Rattus norvegicus; test: Percent inhibition against glucose-6-phosphate hydrolysis in highly intact microsomal preparations obtained from livers of 20-h fasted rats at 0.23 mM; format: functional, microsomes; settings: Liver, Microsome; how it was run: as §1

| SMILES | inhibition [%] |
| --- | --- |
| O=C(/C=C/c1ccc(O)cc1)O[C@@H]1C[C@H](C(=O)O)C[C@@H](O)[C@H]1O | 50 |
